For assay [1], the system named is MGC-803. Kind of assay: Cytotoxicity against human MGC803 cells after 48 hrs by MTT assay. The assay is classed as functional, cell-based. The settings on record: MGC-803, 48 h. An outline of the steps:
(§1)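 Cells grown in medium with 10% heat-inactivated FBS, 5% CO2, 37 °C. Compounds given in medium with 1% DMSO at 1.25–20 graded concentrations; 1% DMSO medium served as control. MTT (5 mg/mL) added, formazan dissolved in DMSO, absorbance read at 570/630 nm. Survival expressed relative to negative control. IC50 by Bliss method (n=5), at least three independent experiments, mean ± SD.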
Background: Tetrazolium assays rely on reduction of a dye to a coloured formazan, in cell work by metabolically active cells.

Assay [2] concerns HepG2. Kind of assay: Cytotoxicity against human HepG2 cells after 48 hrs by MTT assay. The format is functional, cell-based. Conditions: HepG2, 48 h. An outline of the steps:
as §1

In assay [3] the test system is NCI-H460. Nature of the assay: Cytotoxicity against human NCI-H460 cells after 48 hrs by MTT assay. The assay is classed as functional, cell-based. The settings on record: NCI-H460, 48 h. An outline of the steps: as §1
The subject of assay [4] is HUVEC. Nature of the assay: Cytotoxicity against human HUVEC cells after 48 hrs by MTT assay. The format is cell-based. The procedure, abridged:
as §1

Assay [5] is described as follows: Cytotoxicity against human SMMC-7404 cells after 48 hrs by MTT assay. The assay is classed as functional, cell-based. The settings on record: SMMC-7404, 48 h. An outline of the steps: as §1
Assay [6] concerns HeLa. Nature of the assay: Cytotoxicity against human HeLa cells after 48 hrs by MTT assay. The format is functional, cell-based. An outline of the steps:
as §1

A value given as a limit tells only on which side of the number the result lay.

Experimental findings from ChEMBL document CHEMBL3352325, “Synthesis and biological evaluation of novel aniline-derived asiatic acid derivatives as potential anticancer agents” (Eur J Med Chem, 2014) are described below.

By IC50 is commonly meant the midpoint of a concentration-inhibition curve. With `Cc1ccc(NC(=O)[C@]23CC[C@@H](C)[C@H](C)[C@H]2C2=CC(=O)[C@@H]4[C@@]5(C)C[C@@H](O)[C@H](O)[C@@](C)(CO)[C@@H]5CC[C@@]4(C)[C@]2(C)CC3)cc1`, the IC50 in assay [1] was 14.6 µM; in assay [2] it was 22.6 µM; in assay [3], 30.2 µM; in assay [4], greater than 100 µM; in assay [5], greater than 100 µM; in assay [6] it was 32.5 µM.

On to `C[C@H]1[C@H](C)CC[C@]2(C(=O)O)CC[C@]3(C)C(=CC[C@@H]4[C@@]5(C)C[C@@H](O)[C@H](O)[C@@](C)(CO)[C@@H]5CC[C@]43C)[C@H]12` [ASIATIC ACID], for which the IC50 in assay [1] was 22.6 µM; in assay [2] it was 34.9 µM; in assay [3], 39.6 µM; in assay [4], greater than 100 µM; in assay [5], 40.8 µM; in assay [6] it was 37.3 µM.

For the compound `C[C@H]1[C@H](C)CC[C@]2(C(=O)Nc3cccc4ccccc34)CC[C@]3(C)C(=CC(=O)[C@@H]4[C@@]5(C)C[C@@H](O)[C@H](O)[C@@](C)(CO)[C@@H]5CC[C@]43C)[C@H]12`, the IC50 in assay [1] is 19.9 µM; in assay [2], 21.3 µM; in assay [3], 16.6 µM; in assay [4], greater than 100 µM; in assay [5], 20.4 µM; in assay [6], 14 µM.

In the case of `COc1ccc(NC(=O)[C@]23CC[C@@H](C)[C@H](C)[C@H]2C2=CC(=O)[C@@H]4[C@@]5(C)C[C@@H](O)[C@H](O)[C@@](C)(CO)[C@@H]5CC[C@@]4(C)[C@]2(C)CC3)cc1`, the 50% inhibitory concentration (IC50) is 30.1 µM in assay [1]; 16.6 µM in assay [2]; greater than 100 µM in assay [3]; greater than 100 µM in assay [4]; greater than 100 µM in assay [5]; greater than 100 µM in assay [6].

For `C[C@H]1[C@H](C)CC[C@]2(C(=O)Nc3ccc(Cl)cc3)CC[C@]3(C)C(=CC(=O)[C@@H]4[C@@]5(C)C[C@@H](O)[C@H](O)[C@@](C)(CO)[C@@H]5CC[C@]43C)[C@H]12`, the IC50 in assay [1] was 22.5 µM; in assay [2], 29.8 µM; in assay [3], 12.8 µM; in assay [4] it was greater than 100 µM; in assay [5], 17.2 µM; in assay [6], 13.1 µM.

On to `C[C@H]1[C@H](C)CC[C@]2(C(=O)Nc3cccc(Cl)c3)CC[C@]3(C)C(=CC(=O)[C@@H]4[C@@]5(C)C[C@@H](O)[C@H](O)[C@@](C)(CO)[C@@H]5CC[C@]43C)[C@H]12`, for which the 50% inhibitory concentration (IC50) was 19.4 µM in assay [1]; 11.6 µM in assay [2]; 24.4 µM in assay [3]; greater than 100 µM in assay [4]; 34.4 µM in assay [5]; 14.2 µM in assay [6].

As for `Cc1cccc(NC(=O)[C@]23CC[C@@H](C)[C@H](C)[C@H]2C2=CC(=O)[C@@H]4[C@@]5(C)C[C@@H](O)[C@H](O)[C@@](C)(CO)[C@@H]5CC[C@@]4(C)[C@]2(C)CC3)c1`, the IC50 in assay [1] was 21.2 µM; in assay [2] it was 19.4 µM; in assay [3] it was 21.8 µM; in assay [4] it was greater than 100 µM; in assay [5] it was 16.1 µM; in assay [6], 14.6 µM.

For `C[C@H]1[C@H](C)CC[C@]2(C(=O)Nc3ccc(F)c(Cl)c3)CC[C@]3(C)C(=CC(=O)[C@@H]4[C@@]5(C)C[C@@H](O)[C@H](O)[C@@](C)(CO)[C@@H]5CC[C@]43C)[C@H]12`, the IC50 was 14.1 µM in assay [1]; 19.4 µM in assay [2]; 24.2 µM in assay [3]; greater than 100 µM in assay [4]; 19.1 µM in assay [5]; 14.2 µM in assay [6].

As for `O=c1[nH]cc(F)c(=O)[nH]1` [FLUOROURACIL], the IC50 in assay [2] worked out at 30 µM; in assay [5], 40.2 µM.

With `Cc1ccc(NC(=O)[C@]23CC[C@@H](C)[C@H](C)[C@H]2C2=CC(=O)[C@@H]4[C@@]5(C)C[C@@H](O)[C@H](O)[C@@](C)(CO)[C@@H]5CC[C@@]4(C)[C@]2(C)CC3)cc1Cl`, the IC50 in assay [1] is 20.1 µM; in assay [2] it was 18.4 µM; in assay [3], 19.1 µM; in assay [4] it was greater than 100 µM; in assay [5], 20.6 µM; in assay [6], 16 µM.

Consider `C[C@H]1[C@H](C)CC[C@]2(C(=O)Nc3ccc(Cl)c(Cl)c3)CC[C@]3(C)C(=CC(=O)[C@@H]4[C@@]5(C)C[C@@H](O)[C@H](O)[C@@](C)(CO)[C@@H]5CC[C@]43C)[C@H]12`, for which the IC50 in assay [1] is 13.9 µM; in assay [2], 13.8 µM; in assay [3] it was 21.4 µM; in assay [4] it was greater than 100 µM; in assay [5], 17.2 µM; in assay [6] it was 12.4 µM.

Regarding `C[C@H]1[C@H](C)CC[C@]2(C(=O)Nc3ccc(Br)cc3)CC[C@]3(C)C(=CC(=O)[C@@H]4[C@@]5(C)C[C@@H](O)[C@H](O)[C@@](C)(CO)[C@@H]5CC[C@]43C)[C@H]12`, the IC50 in assay [1] is 20.6 µM; in assay [2] it was 21.3 µM; in assay [3], 31.2 µM; in assay [4], greater than 100 µM; in assay [5], greater than 100 µM; in assay [6], 18.5 µM.

`C[C@H]1[C@H](C)CC[C@]2(C(=O)Nc3cccc(Br)c3)CC[C@]3(C)C(=CC(=O)[C@@H]4[C@@]5(C)C[C@@H](O)[C@H](O)[C@@](C)(CO)[C@@H]5CC[C@]43C)[C@H]12`: the IC50 was 15.5 µM in assay [1]; 20.4 µM in assay [2]; 24.8 µM in assay [3]; greater than 100 µM in assay [4]; 22.4 µM in assay [5]; 16.2 µM in assay [6].

In the case of `C[C@H]1[C@H](C)CC[C@]2(C(=O)Nc3ccccc3)CC[C@]3(C)C(=CC(=O)[C@@H]4[C@@]5(C)C[C@@H](O)[C@H](O)[C@@](C)(CO)[C@@H]5CC[C@]43C)[C@H]12`, the IC50 in assay [1] was greater than 100 µM; in assay [2], greater than 100 µM; in assay [3], 12.2 µM; in assay [4] it was greater than 100 µM; in assay [5], greater than 100 µM; in assay [6], 26.9 µM.

Turning to `COc1ccccc1NC(=O)[C@]12CC[C@@H](C)[C@H](C)[C@H]1C1=CC(=O)[C@@H]3[C@@]4(C)C[C@@H](O)[C@H](O)[C@@](C)(CO)[C@@H]4CC[C@@]3(C)[C@]1(C)CC2`, the IC50 was 19 µM in assay [1]; 10.9 µM in assay [2]; 18.4 µM in assay [3]; greater than 100 µM in assay [4]; 16.2 µM in assay [5]; 34.5 µM in assay [6].

Turning to `Cc1cc(Br)ccc1NC(=O)[C@]12CC[C@@H](C)[C@H](C)[C@H]1C1=CC(=O)[C@@H]3[C@@]4(C)C[C@@H](O)[C@H](O)[C@@](C)(CO)[C@@H]4CC[C@@]3(C)[C@]1(C)CC2`, the IC50 is 14.6 µM in assay [1]; 22.8 µM in assay [2]; 23.8 µM in assay [3]; greater than 100 µM in assay [4]; 17 µM in assay [5]; 15.7 µM in assay [6].

Regarding `COc1cccc(NC(=O)[C@]23CC[C@@H](C)[C@H](C)[C@H]2C2=CC(=O)[C@@H]4[C@@]5(C)C[C@@H](O)[C@H](O)[C@@](C)(CO)[C@@H]5CC[C@@]4(C)[C@]2(C)CC3)c1`, the IC50 in assay [1] was 24.3 µM; in assay [2], 8.89 µM; in assay [3], 23.1 µM; in assay [4] it was greater than 100 µM; in assay [5] it was 23.5 µM; in assay [6], 17.8 µM.

Regarding `Cc1ccc(C)c(NC(=O)[C@]23CC[C@@H](C)[C@H](C)[C@H]2C2=CC(=O)[C@@H]4[C@@]5(C)C[C@@H](O)[C@H](O)[C@@](C)(CO)[C@@H]5CC[C@@]4(C)[C@]2(C)CC3)c1`, the IC50 in assay [1] is 20.7 µM; in assay [2], 25.5 µM; in assay [3] it was 27.5 µM; in assay [4], greater than 100 µM; in assay [5], 15.7 µM; in assay [6], 16 µM.

Regarding `C[C@H]1[C@H](C)CC[C@]2(C(=O)Nc3ccc(F)cc3)CC[C@]3(C)C(=CC(=O)[C@@H]4[C@@]5(C)C[C@@H](O)[C@H](O)[C@@](C)(CO)[C@@H]5CC[C@]43C)[C@H]12`, the IC50 in assay [1] was 26.6 µM; in assay [2], greater than 100 µM; in assay [3] it was 31.9 µM; in assay [4] it was greater than 100 µM; in assay [5] it was greater than 100 µM; in assay [6], 20.8 µM.

Take `C[C@H]1[C@H](C)CC[C@]2(C(=O)Nc3ccccc3F)CC[C@]3(C)C(=CC(=O)[C@@H]4[C@@]5(C)C[C@@H](O)[C@H](O)[C@@](C)(CO)[C@@H]5CC[C@]43C)[C@H]12`: the IC50 in assay [1] was 19.9 µM; in assay [2], greater than 100 µM; in assay [3] it was 61.6 µM; in assay [4] it was greater than 100 µM; in assay [5], 23.2 µM; in assay [6] it was 32.5 µM.

`C[C@H]1[C@H](C)CC[C@]2(C(=O)Nc3ccc(Br)c(F)c3)CC[C@]3(C)C(=CC(=O)[C@@H]4[C@@]5(C)C[C@@H](O)[C@H](O)[C@@](C)(CO)[C@@H]5CC[C@]43C)[C@H]12`: the IC50 in assay [1] is 16 µM; in assay [2], 28.4 µM; in assay [3], 16.4 µM; in assay [4], greater than 100 µM; in assay [5] it was 17.4 µM; in assay [6] it was 9.71 µM.
